Data from ChEMBL document CHEMBL4689842, “EUbOPEN Chemogenomics Library wave 1” (2021).

System: U2OS
Test: Multiplex assay against U2OS
Assay type: toxicity, cell-based
Conditions: human
How it was run: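 Four dyes were applied at seeding to live cells: Hoechst33342, BioTracker Green Microtubule Cytoskeleton Dye, MitoTracker Red and Annexin V Alexa Fluor 680. Imaging after compound addition used a CQ1 microscope at 37°C and 5% CO2. CellPathfinder machine-learning gating then sorted cells into Hoechst high-intensity objects or normal cells, normal cells into healthy, pyknosed or fragmented nuclei, and pyknosed cells into mitotic or apoptotic, with tubulin, mitochondrial-mass and membrane-permeability phenotypes given as per cents of healthy-nucleus cells.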

[1] = 12 h, 1 µM, compound concentration 1 uM, replicate 1
[2] = 12 h, 1 µM, compound concentration 1 uM, replicate 2
[3] = 12 h, 10 µM, compound concentration 10 uM, replicate 1
[4] = 12 h, 10 µM, compound concentration 10 uM, replicate 2
[5] = 24 h, 1 µM, compound concentration 1 uM, replicate 1
[6] = 24 h, 1 µM, compound concentration 1 uM, replicate 2
[7] = 24 h, 10 µM, compound concentration 10 uM, replicate 1
[8] = 24 h, 10 µM, compound concentration 10 uM, replicate 2
[9] = 48 h, 1 µM, compound concentration 1 uM, replicate 1
[10] = 48 h, 1 µM, compound concentration 1 uM, replicate 2
[11] = 48 h, 10 µM, compound concentration 10 uM, replicate 1
[12] = 48 h, 10 µM, compound concentration 10 uM, replicate 2

Cc1cccc(CN2CCN(C(c3ccccc3)c3ccc(Cl)cc3)CC2)c1.Cl.Cl (configuration not stated)
Population Apoptotic (%) [1]: 27%
Population Fragmented Nuclei (%) [1]: 4%
Population Healthy Nuclei (%) [1]: 87%
Population Hoechst High Intensity Objects (%) [1]: 6%
Population Membrane Permeable-Phenotype (%) [1]: 3%
Population Mitochondria Different-Phenotype (%) [1]: 6%
Population Mitotic Cells (%) [1]: 72%
Population Normal (%) [1]: 93%
Population Pyknosed Nuclei (%) [1]: 7%
Population Tubulin-Different-Phenotype (%) [1]: 3%
Total Cell Count [1]: 182
Population Apoptotic (%) [2]: 0%
Population Fragmented Nuclei (%) [2]: 16%
Population Healthy Nuclei (%) [2]: 79%
Population Hoechst High Intensity Objects (%) [2]: 8%
Population Membrane Permeable-Phenotype (%) [2]: 4%
Population Mitochondria Different-Phenotype (%) [2]: 26%
Population Mitotic Cells (%) [2]: 100%
Population Normal (%) [2]: 91%
Population Pyknosed Nuclei (%) [2]: 3%
Population Tubulin-Different-Phenotype (%) [2]: 23%
Total Cell Count [2]: 48
Population Apoptotic (%) [3]: 54%
Population Fragmented Nuclei (%) [3]: 6%
Population Healthy Nuclei (%) [3]: 76%
Population Hoechst High Intensity Objects (%) [3]: 5%
Population Membrane Permeable-Phenotype (%) [3]: 4%
Population Mitochondria Different-Phenotype (%) [3]: 73%
Population Mitotic Cells (%) [3]: 45%
Population Normal (%) [3]: 94%
Population Pyknosed Nuclei (%) [3]: 16%
Population Tubulin-Different-Phenotype (%) [3]: 78%
Total Cell Count [3]: 149
Population Apoptotic (%) [4]: 50%
Population Fragmented Nuclei (%) [4]: 14%
Population Healthy Nuclei (%) [4]: 72%
Population Hoechst High Intensity Objects (%) [4]: 6%
Population Membrane Permeable-Phenotype (%) [4]: 6%
Population Mitochondria Different-Phenotype (%) [4]: 61%
Population Mitotic Cells (%) [4]: 50%
Population Normal (%) [4]: 93%
Population Pyknosed Nuclei (%) [4]: 13%
Population Tubulin-Different-Phenotype (%) [4]: 47%
Total Cell Count [4]: 58
Population Apoptotic (%) [5]: 45%
Population Fragmented Nuclei (%) [5]: 7%
Population Healthy Nuclei (%) [5]: 86%
Population Hoechst High Intensity Objects (%) [5]: 5%
Population Membrane Permeable-Phenotype (%) [5]: 2%
Population Mitochondria Different-Phenotype (%) [5]: 8%
Population Mitotic Cells (%) [5]: 54%
Population Normal (%) [5]: 94%
Population Pyknosed Nuclei (%) [5]: 6%
Population Tubulin-Different-Phenotype (%) [5]: 2%
Total Cell Count [5]: 176
Population Apoptotic (%) [6]: 80%
Population Fragmented Nuclei (%) [6]: 18%
Population Healthy Nuclei (%) [6]: 73%
Population Hoechst High Intensity Objects (%) [6]: 10%
Population Membrane Permeable-Phenotype (%) [6]: 11%
Population Mitochondria Different-Phenotype (%) [6]: 13%
Population Mitotic Cells (%) [6]: 20%
Population Normal (%) [6]: 89%
Population Pyknosed Nuclei (%) [6]: 8%
Population Tubulin-Different-Phenotype (%) [6]: 22%
Total Cell Count [6]: 47
Population Apoptotic (%) [7]: 42%
Population Fragmented Nuclei (%) [7]: 6%
Population Healthy Nuclei (%) [7]: 74%
Population Hoechst High Intensity Objects (%) [7]: 7%
Population Membrane Permeable-Phenotype (%) [7]: 2%
Population Mitochondria Different-Phenotype (%) [7]: 65%
Population Mitotic Cells (%) [7]: 57%
Population Normal (%) [7]: 92%
Population Pyknosed Nuclei (%) [7]: 19%
Population Tubulin-Different-Phenotype (%) [7]: 61%
Total Cell Count [7]: 181
Population Apoptotic (%) [8]: 11%
Population Fragmented Nuclei (%) [8]: 10%
Population Healthy Nuclei (%) [8]: 77%
Population Hoechst High Intensity Objects (%) [8]: 5%
Population Membrane Permeable-Phenotype (%) [8]: 5%
Population Mitochondria Different-Phenotype (%) [8]: 63%
Population Mitotic Cells (%) [8]: 88%
Population Normal (%) [8]: 94%
Population Pyknosed Nuclei (%) [8]: 12%
Population Tubulin-Different-Phenotype (%) [8]: 45%
Total Cell Count [8]: 67
Population Apoptotic (%) [9]: 30%
Population Fragmented Nuclei (%) [9]: 5%
Population Healthy Nuclei (%) [9]: 85%
Population Hoechst High Intensity Objects (%) [9]: 3%
Population Membrane Permeable-Phenotype (%) [9]: 1%
Population Mitochondria Different-Phenotype (%) [9]: 11%
Population Mitotic Cells (%) [9]: 69%
Population Normal (%) [9]: 96%
Population Pyknosed Nuclei (%) [9]: 8%
Population Tubulin-Different-Phenotype (%) [9]: 5%
Total Cell Count [9]: 192
Population Apoptotic (%) [10]: 0%
Population Fragmented Nuclei (%) [10]: 9%
Population Healthy Nuclei (%) [10]: 84%
Population Hoechst High Intensity Objects (%) [10]: 7%
Population Membrane Permeable-Phenotype (%) [10]: 5%
Population Mitochondria Different-Phenotype (%) [10]: 16%
Population Mitotic Cells (%) [10]: 100%
Population Normal (%) [10]: 92%
Population Pyknosed Nuclei (%) [10]: 6%
Population Tubulin-Different-Phenotype (%) [10]: 24%
Total Cell Count [10]: 45
Population Apoptotic (%) [11]: 54%
Population Fragmented Nuclei (%) [11]: 8%
Population Healthy Nuclei (%) [11]: 72%
Population Hoechst High Intensity Objects (%) [11]: 4%
Population Membrane Permeable-Phenotype (%) [11]: 3%
Population Mitochondria Different-Phenotype (%) [11]: 42%
Population Mitotic Cells (%) [11]: 45%
Population Normal (%) [11]: 95%
Population Pyknosed Nuclei (%) [11]: 18%
Population Tubulin-Different-Phenotype (%) [11]: 44%
Total Cell Count [11]: 299
Population Apoptotic (%) [12]: 25%
Population Fragmented Nuclei (%) [12]: 12%
Population Healthy Nuclei (%) [12]: 71%
Population Hoechst High Intensity Objects (%) [12]: 5%
Population Membrane Permeable-Phenotype (%) [12]: 7%
Population Mitochondria Different-Phenotype (%) [12]: 30%
Population Mitotic Cells (%) [12]: 75%
Population Normal (%) [12]: 94%
Population Pyknosed Nuclei (%) [12]: 16%
Population Tubulin-Different-Phenotype (%) [12]: 18%
Total Cell Count [12]: 95
